{"data": "Measurements pooled from the literature", "effect on": "enzyme activity", "mode": "inhibitor", "HIPK1": "Homeodomain-interacting protein kinase 1 (HIPK1, Homo sapiens, UniProt Q86Z02)", "MAP3K11": "Mitogen-activated protein kinase kinase kinase 11 (MAP3K11, Homo sapiens, UniProt Q16584)", "MAP3K1": "Mitogen-activated protein kinase kinase kinase 1 (MAP3K1, Homo sapiens, UniProt Q13233)", "note": "Compare with care: the assays were run in different laboratories."}
{"SMILES": "O=C(O)c1ccc2c(c1)nc(Nc1ccc3ccccc3c1)c1ccncc12", "target": "HIPK1", "assay": "radiometric", "setting": "1 µM", "remaining activity": "13%"}
{"SMILES": "CC(C)(O)[C@H]1CC[C@H](Nc2ccc3ncc(-c4cccc(C(F)(F)F)c4)n3n2)CC1", "target": "cAMP-dependent protein kinase catalytic subunit gamma (PRKACG, Homo sapiens, UniProt P22612)", "setting": "1 µM", "remaining activity": "98.6%"}
{"SMILES": "Cc1cnc(NC2CCOCC2)nc1-n1cnc(C(=O)NC(CN)c2cc(F)cc(Cl)c2)c1 (centres unmarked)", "target": "Hepatocyte growth factor receptor (MET, Homo sapiens, UniProt P08581, M1250T)", "assay": "radiometric", "setting": "1 µM", "remaining activity": "100%"}
{"SMILES": "O=C(NCCCNc1ccnc(Nc2cccc(NC(=O)N3CCCC3)c2)n1)C1CCC1", "target": "MAP3K11", "assay": "radiometric", "setting": "1 µM", "remaining activity": "86%"}
{"SMILES": "COc1cccc(CCNc2nc3cc(C(=O)O)ccc3c3cnccc23)c1", "target": "HIPK1", "assay": "radiometric", "setting": "1 µM", "remaining activity": "16%"}
{"SMILES": "Cc1nn(CC(F)(F)F)cc1Nc1ncc(C2CC2)c(NCc2ccc(S(N)(=O)=O)cc2)n1", "target": "MAP3K11", "assay": "radiometric", "setting": "1 µM", "remaining activity": "89%"}
{"SMILES": "CCCOc1ccc(OC)c(F)c1C(=O)c1ccc(C(=O)N[C@@H]2CNC[C@H]2NC(=O)c2ccc3[nH]ncc3c2)cc1", "target": "Mitogen-activated protein kinase 1 (Mapk1, Mus musculus, UniProt P63085)", "setting": "10 µM", "remaining activity": "100%"}
{"SMILES": "O=C(NCCCNc1nc(Nc2cccc(CN3CCOCC3)c2)ncc1C1CC1)C1CCC1", "target": "MAP3K11", "assay": "radiometric", "setting": "1 µM", "remaining activity": "38%"}
{"SMILES": "FC(F)c1nc2ccccc2n1-c1nc(N2CCOCC2)nc(N2CCOCC2)n1", "target": "MAP3K1", "setting": "10 µM", "remaining activity": "92%"}
{"SMILES": "COc1cc(Nc2cnc(C#N)c(O[C@H](C)CN(C)C)n2)ncc1-c1cnn(C)c1", "target": "MAP3K1", "assay": "radiometric", "setting": "10 µM", "remaining activity": "99%"}
{"SMILES": "Cc1ccc(C(=O)Nc2ccc(CN3CCN(C)CC3)c(C(F)(F)F)c2)cc1C#Cc1cnc2cccnn12", "target": "Serine/threonine-protein kinase 36 (STK36, Homo sapiens, UniProt Q9NRP7)", "setting": "23.5 nM", "remaining activity": "100%"}
